Measurements from ChEMBL document CHEMBL1649387, “Synthesis and evaluation of quinonoid compounds against tumor cell lines” (Eur J Med Chem, 2011).

What was measured:
PBMC = test: Cytotoxicity against human PBMC cells after 72 hrs by Alamar Blue assay; format: cell-based
HL-60 [1] = test: Cytotoxicity against human HL60 cells after 72 hrs by MTT assay; format: functional, cell-based; settings: HL-60, 72 h
MDA-MB-435 [2] = test: Induction of apoptosis in human MDA-MB-435 cells assessed as apoptotic nuclei at 5 uM after 24 hrs by acridine orange/ethidium bromide staining based fluorescence microscopy; format: functional
How it was run: (§1)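 Cells exposed 24 h, with or without 24 h pretreatment with 1-bromoheptane. Cell suspension mixed with acridine orange/ethidium bromide (each 100 in PBS) and spread on slide. 300 cells counted per point by fluorescence microscopy to give % apoptotic cells. Mean ± S.E.M. of three experiments.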

HL-60 [3] = test: Induction of apoptosis in human HL60 cells assessed as apoptotic nuclei at 5 uM after 24 hrs by acridine orange/ethidium bromide staining based fluorescence microscopy in presence of 1-bromoheptane; format: functional; how it was run: as §1
SF-295 [4] = test: Induction of apoptosis in human SF295 cells assessed as apoptotic nuclei at 5 uM after 24 hrs by acridine orange/ethidium bromide staining based fluorescence microscopy; format: functional; how it was run: as §1
SF-295 [5] = test: Induction of apoptosis in human SF295 cells assessed as apoptotic nuclei at 5 uM after 24 hrs by acridine orange/ethidium bromide staining based fluorescence microscopy in presence of 1-bromoheptane; format: functional; how it was run: as §1
HCT-8 [6] = test: Induction of apoptosis in human HCT8 cells assessed as apoptotic nuclei at 5 uM after 24 hrs by acridine orange/ethidium bromide staining based fluorescence microscopy in presence of 1-bromoheptane; format: functional; how it was run: as §1
HL-60 [7] = test: Induction of apoptosis in human HL60 cells assessed as apoptotic nuclei at 5 uM after 24 hrs by acridine orange/ethidium bromide staining based fluorescence microscopy; format: functional; how it was run: as §1
SF-295 [8] = test: Cytotoxicity against human SF295 cells after 72 hrs by MTT assay; format: functional, cell-based; settings: SF-295, 72 h
HCT-8 [9] = test: Induction of apoptosis in human HCT8 cells assessed as apoptotic nuclei at 5 uM after 24 hrs by acridine orange/ethidium bromide staining based fluorescence microscopy; format: functional; how it was run: as §1
MDA-MB-435 [10] = test: Induction of apoptosis in human MDA-MB-435 cells assessed as apoptotic nuclei at 5 uM after 24 hrs by acridine orange/ethidium bromide staining based fluorescence microscopy in presence of 1-bromoheptane; format: functional; how it was run: as §1
HCT-8 [11] = test: Cytotoxicity against human HCT8 cells after 72 hrs by MTT assay; format: functional, cell-based; settings: HCT-8, 72 h
MDA-MB-435 [12] = test: Cytotoxicity against human MDA-MB-435 cells after 72 hrs by MTT assay; format: functional, cell-based; settings: MDA-MB-435, 72 h

Structure (SMILES) | IC50 (PBMC) [µM] | IC50 (HL-60 [1]) [µM] | Activity (MDA-MB-435 [2]) [%] | Activity (HL-60 [3]) [%] | Activity (SF-295 [4]) [%] | Activity (SF-295 [5]) [%] | Activity (HCT-8 [6]) [%] | Activity (HL-60 [7]) [%] | IC50 (SF-295 [8]) [µM] | Activity (HCT-8 [9]) [%] | Activity (MDA-MB-435 [10]) [%] | IC50 (HCT-8 [11]) [µM] | IC50 (MDA-MB-435 [12]) [µM]
O=C1c2ccccc2C(=O)c2c1ccc1nc(-c3ccccc3O)[nH]c21 | > 14.7 | > 14.7 | 7.39 | 12.59 | 11.73 | 9.91 | 4.19 | 8.21 | 3.87 | 6.48 | 10.04 | 3.64 | > 14.7
Cc1ccc(-c2nc3ccc4c(c3[nH]2)C(=O)c2ccccc2C4=O)cc1 | > 14.8 | > 14.8 | 7.49 | 9.62 | 5.82 | 4.17 | 9.31 | 5.27 | > 14.8 | 8.72 | 12.27 | > 14.8 | > 14.8
CC(C)CCC1=C(OC2(CCC(C)C)C(=O)C(=O)c3ccccc3C2=O)C(=O)c2ccccc2C1=O (stereo not drawn) | > 10.3 | > 10.3 | 9.51 | 4.17 | 7.94 | 8.01 | 11.46 | 8.13 | > 10.3 | 8.71 | 7.44 | > 10.3 | > 10.3
CC(C)=CCC1=C(OC2(CC=C(C)C)C(=O)C(=O)c3ccccc3C2=O)C(=O)c2ccccc2C1=O (stereo not drawn) | > 10.4 | > 10.4 | 4.72 | 8.46 | 11.45 | 7.3 | 9.16 | 11.17 | > 10.4 | 8.52 | 5.82 | 9.76 | > 10.4
CC1(C)OC2=C(C(=O)C(=O)c3ccccc32)[C@H](n2cc(-c3ccc(Br)cc3)nn2)[C@H]1Br | 4.01 | 1.67 | – | – | – | – | – | – | 2.33 | – | – | 2.24 | 1.99
CCCC1=C(O)C(=O)C2=C(CCCC2)C1=O | > 22.7 | > 22.7 | – | – | – | – | – | – | > 22.7 | – | – | 3.99 | > 22.7
CC1(C)OC2C(=O)c3ccccc3C(=O)C2[C@@H](N=[N+]=[N-])[C@@H]1Br (stereo partly drawn) | 11.3 | 5.68 | – | – | – | – | – | – | 13.8 | – | – | 12.4 | 3.97
Cc1ccccc1-c1nc2ccc3c(c2[nH]1)C(=O)c1ccccc1C3=O | > 14.8 | > 14.8 | 6.33 | 10.75 | 11.85 | 13.95 | 9.17 | 11.47 | > 14.8 | 5.33 | 10.38 | > 14.8 | > 14.8
CC(C)CC1=C(O)C(=O)C2=C(CCCC2)C1=O | > 21.4 | > 21.4 | – | – | – | – | – | – | > 21.4 | – | – | > 21.4 | > 21.4
CC(C)CC1=C(OC2(CC(C)C)C(=O)C(=O)C3=C(CCCC3)C2=O)C(=O)C2=C(CCCC2)C1=O (stereo not drawn) | > 10.7 | > 10.7 | – | – | – | – | – | – | > 10.7 | – | – | > 10.7 | > 10.7
Cc1cccc(-c2nc3ccc4c(c3[nH]2)C(=O)c2ccccc2C4=O)c1 | > 14.8 | > 14.8 | 9.81 | 6.18 | 10.05 | 7.38 | 7.28 | 7.33 | > 14.8 | 12.01 | 6.17 | > 14.8 | > 14.8
CCCC1=C(O)C(=O)c2ccccc2C1=O | > 23.1 | > 23.1 | – | – | – | – | – | – | – | – | – | > 23.1 | > 23.1
COc1cc(-c2nc3ccc4c(c3[nH]2)C(=O)c2ccccc2C4=O)ccc1O | > 13.6 | > 13.6 | – | – | – | – | – | – | > 13.6 | – | – | > 13.6 | > 13.6
O=C1c2ccccc2C(=O)c2c1ccc1nc(-c3ccccc3)[nH]c21 | > 15.4 | > 15.4 | 9.02 | 8.37 | 7.32 | 9.17 | 8.11 | 12.59 | > 15.4 | 10.35 | 11.44 | > 15.4 | > 15.4
CC(C)CCC1=C(O)C(=O)c2ccccc2C1=O | > 20.5 | > 20.5 | – | – | – | – | – | – | > 20.5 | – | – | > 20.5 | > 20.5
COc1ccc(-c2cn([C@H]3C4=C(OC(C)(C)[C@@H]3Br)c3ccccc3C(=O)C4=O)nn2)cc1 | 2.52 | 1.88 | – | – | – | – | – | – | 3.01 | – | – | 3.21 | 1.92
C=CCC1=C(OC2(CC=C)C(=O)C(=O)c3ccccc3C2=O)C(=O)c2ccccc2C1=O (stereo not drawn) | > 11.7 | > 11.7 | 7.94 | 8.55 | 8.3 | 11.47 | 9.37 | 3.91 | > 11.7 | 12.52 | 11.36 | > 11.7 | > 11.7
O=C1c2ccccc2C(=O)c2c1ccc1nc(-c3ccccc3F)[nH]c21 | > 14.6 | > 14.6 | – | – | – | – | – | – | > 14.6 | – | – | > 14.6 | > 14.6
O=C1c2ccccc2C(=O)c2c1ccc1nc(-c3cccc(F)c3)[nH]c21 | > 14.6 | > 14.6 | – | – | – | – | – | – | > 14.6 | – | – | > 14.6 | > 14.6
CC(C)CC1=C(OC2(CC(C)C)C(=O)C(=O)c3ccccc3C2=O)C(=O)c2ccccc2C1=O (stereo not drawn) | > 10.9 | > 10.9 | – | – | – | – | – | – | > 10.9 | – | – | > 10.9 | > 10.9
O=C1c2ccccc2C(=O)c2c1ccc1nc(-c3ccc(F)cc3)[nH]c21 | > 14.6 | > 14.6 | – | – | – | – | – | – | > 14.6 | – | – | > 14.6 | > 14.6
CCCC1=C(OC2(CCC)C(=O)C(=O)c3ccccc3C2=O)C(=O)c2ccccc2C1=O (stereo not drawn) | > 11.6 | > 11.6 | – | – | – | – | – | – | > 11.6 | – | – | > 11.6 | > 11.6
CC(C)CCC1=C(O)C(=O)C2=C(CCCC2)C1=O | > 20.1 | > 20.1 | – | – | – | – | – | – | > 20.1 | – | – | > 20.1 | > 20.1
CC1=C(OC2(C)C(=O)c3ccccc3C2=O)C(=O)c2ccccc2C1=O | > 14.4 | > 14.4 | – | – | – | – | – | – | > 14.4 | – | – | > 14.4 | > 14.4
CC1(C)OC2=C(C(=O)C(=O)c3ccccc32)[C@H](N=[N+]=[N-])[C@H]1Br | 3.58 | 1.43 | – | – | – | – | – | – | 1.93 | – | – | 2.42 | 1.54
CC(C)CC1=C(O)C(=O)c2ccccc2C1=O | > 21.7 | > 21.7 | – | – | – | – | – | – | > 21.7 | – | – | > 21.7 | > 21.7
